Experimental data as given in ChEMBL document CHEMBL1140317, “Novel alpha-amino-3-hydroxy-5-methyl-4-isoxazole propionate (AMPA) receptor antagonists of 2,3-benzodiazepine type: chemical synthesis, in vitro characterization, and in vivo prevention of acute neurodegeneration” (J Med Chem, 2005).

Key:
[1] = target: Glutamate receptor ionotropic, AMPA (Rattus norvegicus, UniProt P19490+P19491+P19492+P19493); experiment: In vitro inhibition of AMPA receptor mediated currents in primary cultured rat fetal hippocampal neurons; assay type: tissue-based, Hippocampus
Method in brief: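 Whole-cell patch clamp at −60 mV on hippocampal neurons from E19 Wistar rat fetuses, cultured 6–14 days (cytosine-arabinoside from day 6). Inward currents were evoked by bath-perfused kainate in pH 7.4 HEPES medium with CsCl pipet solution. Antagonist was bath-applied after 90 s preincubation in 0.3% DMSO final. Currents were normalized to the no-antagonist value, 5–6 cells per point, and the logistic fit gave IC50.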

Mus musculus [2] = experiment: Effect on brain lesion measured 24 hour after permanent MCA occlusion in mice upon four i.p. doses of 10 mg/kg (n=10); assay type: functional; details: route intraperitoneal
Method in brief: (§1)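 Male NMRI mice (23–30 g) under Avertin anesthesia (240 mg/kg ip), rectal temperature held at 37 ± 0.5 °C during surgery, underwent permanent MCA occlusion. Four ip injections in 10% cremophor EL were given 1 h before and 0, 1 and 2 h after occlusion. At 24 h, infarct volume was measured by TTC staining (Cavalieri principle). Results are mean ± SD versus vehicle, ANOVA with Dunnett test.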

Rattus norvegicus [3] = experiment: Effect on total cerebral infarct volume measured 24 hour after permanent MCA occlusion in rat upon four i.p. doses of 3 mg/kg (n=12); assay type: functional; details: route intraperitoneal
Method in brief: (§2)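 Male Fischer-344 rats with permanent MCA occlusion received four ip injections in 10% cremophor EL at 1, 2, 3 and 4 h after occlusion. Total infarct volume (cortex and striatum) was measured 24 h after occlusion by TTC staining with Cavalieri volume calculation. Results are mean ± SD versus vehicle group, ANOVA followed by Dunnett test.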

Rattus norvegicus [4] = experiment: Effect on total cerebral infarct volume measured 24 hour after permanent MCA occlusion in rat upon four i.p. doses of 10 mg/kg (n=15); assay type: functional; details: route intraperitoneal; method in brief: as §2
Rattus norvegicus [5] = experiment: Effect on total cerebral infarct volume measured 24 hour after permanent MCA occlusion in rat upon four i.p. doses of 30 mg/kg (n=10); assay type: functional; details: route intraperitoneal; method in brief: as §2
[6] = Volume of distribution was measured; assay type: ADME, organism-based; details: in vivo; read-out: Volume of distribution
Method in brief: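 Rats were given 2.5 mg/kg iv. Plasma was sampled at nine time points from 5 min to 7 h, precipitated with acetonitrile (1:5) and quantified by LC/MS/MS against matrix calibration curves with an internal standard, C18 column, water/acetonitrile with 0.1% acetic acid gradient. Volume of distribution was calculated from the concentration–time data.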

Rattus norvegicus [7] = experiment: Half life was measured after iv injection in rats; details: in vivo
Rattus norvegicus [8] = experiment: Plasma clearance was measured after iv injection in rats
Mus musculus [9] = experiment: Effect on brain lesion measured 24 hr after permanent MCA occlusion in mice upon four i.p. doses of 30 mg/kg (n=8); assay type: functional; details: route intraperitoneal; method in brief: as §1
Mus musculus [10] = experiment: Effect on brain lesion measured 24 hour after permanent MCA occlusion in mice upon four i.p. doses of 10 mg/kg (n=9); assay type: functional; details: route intraperitoneal; method in brief: as §1
Rattus norvegicus [11] = experiment: Effect on total cerebral infarct volume measured 24 hour after permanent MCA occlusion in rat at a dose of 3 mg/kg (n=6); assay type: functional
Method in brief: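 Male Fischer-344 rats underwent permanent MCA occlusion and received a single ip dose in physiological saline (0.9% NaCl) immediately after occlusion. Rectal temperature was held at 37 ± 0.5 °C during surgery. At 24 h, under Nembutal, brains were TTC-stained and infarct areas measured, with volume by Cavalieri principle. Mean ± SD; ANOVA with Dunnett's test versus vehicle.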

Mus musculus [12] = experiment: Effect on brain lesion measured 24 hour after permanent MCA occlusion in mice upon three i.p. doses of 30 mg/kg (n=12); assay type: functional; details: route intraperitoneal
Method in brief: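 Reference paradigm in male NMRI mice with permanent MCA occlusion, anesthetized with Avertin (240 mg/kg ip). Three ip injections of 30 mg/kg in physiological saline at 60, 70 and 85 min after occlusion (table footnote says 80 min). Infarct volume was measured at 24 h by TTC staining and Cavalieri calculation. Results are mean ± SD versus saline vehicle, ANOVA/Dunnett.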

c1ccc(C2=Nn3ccnc3Cc3cc4c(cc32)OCO4)cc1
IC50 [1]: 6.5 µM

Cc1nc2n(c1C)N=C(c1ccc(F)cc1)c1cc3c(cc1C2)OCO3
IC50 [1]: 10 µM

Cc1nc2n(c1C)N=C(c1ccccc1)c1cc3c(cc1C2)OCO3
Brain lesion (Mus musculus [2]): 17.1 mm³ | Total infarct volume (Rattus norvegicus [3]): 138 mm³ | Total infarct volume (Rattus norvegicus [4]): 142 mm³ | Total infarct volume (Rattus norvegicus [5]): 132 mm³ | IC50 [1]: 3.4 µM | Vd [6]: 2.7 L/kg | half-life (Rattus norvegicus [7]): 1.2 h | clearance (Rattus norvegicus [8]): 54 mL/min/kg

Cc1c(CO)nc2n1N=C(c1ccccc1)c1cc3c(cc1C2)OCO3
Brain lesion (Mus musculus [9]): 23 mm³ | Brain lesion (Mus musculus [10]): 20.6 mm³ | IC50 [1]: 4.6 µM

Clc1nc2n(c1Cl)N=C(c1ccccc1)c1cc3c(cc1C2)OCO3
IC50 [1]: > 10 µM

Cc1nc2n(c1C)N=C(c1ccc(Cl)cc1)c1cc3c(cc1C2)OCO3
IC50 [1]: 10 µM

Brc1nc2n(c1Br)N=C(c1ccccc1)c1cc3c(cc1C2)OCO3
IC50 [1]: > 10 µM

C[C@]12N[C@H](Cc3ccccc31)c1ccccc12 [DIZOCILPINE]
Total infarct volume (Rattus norvegicus [11]): 118 mm

CC1=NN=C(c2ccc(N)cc2)c2cc3c(cc2C1)OCO3 [GYKI-52466]
IC50 [1]: 9 µM

NS(=O)(=O)c1cccc2c1c([N+](=O)[O-])cc1nc(O)c(O)nc12 [NBQX]
Brain lesion (Mus musculus [12]): 18.4 mm³
